Assay [1] has as its system Staphylococcus aureus. Description: Antibacterial activity against Staphylococcus aureus COL expressing beta-lactamase. The class given is functional.
The nature of assay [2]: Inhibition of Staphylococcus epidermidis PBP2. Put shortly:
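Enzyme: purified recombinant PBP2' from Staphylococcus epidermidis, used as the inhibition target.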

The subject of assay [3] is Staphylococcus aureus. Description: Antibacterial activity against beta-lactamase deficient Staphylococcus aureus COL. The class given is functional.
Assay [4] relates to Staphylococcus aureus. Description: Antibacterial activity against Staphylococcus aureus COL expressing beta-lactamase in presence of Sulbactam. Type of assay: functional.
Assay [5] deals with Staphylococcus aureus. Description: Antibacterial activity against Staphylococcus aureus 887 expressing beta-lactamase. The class given is functional.
Assay [6] has as its system Staphylococcus aureus. Description: Antibacterial activity against Staphylococcus aureus ATCC 25923. The class given is functional.
Assay [7] deals with Streptococcus pneumoniae. Description: Antibacterial activity against Streptococcus pneumoniae R6. Type of assay: functional.
The subject of assay [8] is Escherichia coli. Description: Antibacterial activity against Escherichia coli UB1005. Type of assay: functional.

The structures appear in SMILES notation. ≈ marks a conversion by molar mass, not a printed value.

What is called MIC is the lowest concentration that inhibits growth of the organism. In general, IC50 refers to the concentration needed to halve the response being measured. A high value points to weaker potency. In the case of `O=C(CSc1ccc2ccccc2c1)N[C@@H]1C(=O)N2C(C(=O)O)=C(/C=C/CNC(=O)c3cccnc3)CS[C@H]12`, the minimal inhibitory concentration (MIC) in assay [1] was > 32 µg/mL; in assay [3] it was 4 µg/mL (≈ 7.13 µM); in assay [4] it was 1 µg/mL; in assay [5], 1 µg/mL (≈ 1.78 µM); in assay [6], 0.13 µg/mL (≈ 0.232 µM); in assay [7], ≤ 0.06 µg/mL. The minimum inhibitory concentration (MIC) in assay [8] was > 32 µg/mL. The same compound came in with a half-maximal inhibitory concentration (IC50) in assay [2] of 31 µM.
Turning to `CN(C)CC(=O)NC/C=C/C1=C(C(=O)O)N2C(=O)[C@@H](NC(=O)CSc3ccc4ccccc4c3)[C@H]2SC1`, the minimal inhibitory concentration (MIC) in assay [1] is 32 µg/mL (≈ 59.2 µM); in assay [3] it was 4 µg/mL (≈ 7.4 µM); in assay [4], 4 µg/mL; in assay [5] it was 1 µg/mL (≈ 1.85 µM); in assay [6], ≤ 0.06 µg/mL; in assay [7] it was ≤ 0.06 µg/mL. In addition, the minimal inhibitory concentration (MIC) in assay [8] is > 32 µg/mL. The same compound showed an IC50 in assay [2] of 50 µM.
Regarding `O=C(CSc1ccc2ccccc2c1)N[C@@H]1C(=O)N2C(C(=O)O)=C(/C=C/CNC(=O)C3CC3)CS[C@H]12`, the MIC is 16 µg/mL (≈ 30.6 µM) in assay [1]; 1 µg/mL (≈ 1.91 µM) in assay [3]; 0.5 µg/mL (≈ 0.955 µM) in assay [5]; ≤ 0.06 µg/mL in assay [6]; ≤ 0.06 µg/mL in assay [7]; > 32 µg/mL in assay [8].
Regarding `O=C(CSc1ccc2ccccc2c1)N[C@@H]1C(=O)N2C(C(=O)O)=C(/C=C/CNS(=O)(=O)c3ccccc3)CS[C@H]12`, the MIC in assay [1] was 32 µg/mL (≈ 53.7 µM); in assay [3] it was 1 µg/mL (≈ 1.68 µM); in assay [5], 2 µg/mL (≈ 3.36 µM); in assay [6], ≤ 0.06 µg/mL; in assay [7] it was ≤ 0.06 µg/mL; in assay [8] it was > 32 µg/mL. In assay [2], this compound registered an IC50 of 20 µM.
As for `CCS(=O)(=O)NC/C=C/C1=C(C(=O)O)N2C(=O)[C@@H](NC(=O)CSc3ccc4ccccc4c3)[C@H]2SC1`, the minimal inhibitory concentration (MIC) in assay [1] was > 32 µg/mL; in assay [3], 8 µg/mL (≈ 14.6 µM); in assay [5] it was 2 µg/mL (≈ 3.65 µM); in assay [6], ≤ 0.06 µg/mL; in assay [7], ≤ 0.06 µg/mL; in assay [8], > 32 µg/mL. The compound further registered a 50% inhibitory concentration (IC50) in assay [2] of 22 µM.
As to `O=C(CSc1ccc2ccccc2c1)N[C@@H]1C(=O)N2C(C(=O)O)=C(/C=C/CNS(=O)(=O)c3csc(Cl)c3)CS[C@H]12`, the MIC is 16 µg/mL (≈ 25.1 µM) in assay [1]; 1 µg/mL (≈ 1.57 µM) in assay [3]; 1 µg/mL in assay [4]; 0.5 µg/mL (≈ 0.786 µM) in assay [5]; ≤ 0.06 µg/mL in assay [6]; ≤ 0.06 µg/mL in assay [7]. For the same compound, in assay [8], the MIC was > 32 µg/mL. In assay [2], the half-inhibitory concentration (IC50) worked out at 2 µM.
With `CN1CCCC1C(=O)NC/C=C/C1=C(C(=O)O)N2C(=O)[C@@H](NC(=O)Cc3ccccc3)[C@H]2SC1` (stereo partly specified), the MIC is > 32 µg/mL in assay [1]; > 32 µg/mL in assay [3]; 8 µg/mL (≈ 16.5 µM) in assay [5]; 0.25 µg/mL (≈ 0.516 µM) in assay [6]; ≤ 0.06 µg/mL in assay [7]; > 32 µg/mL in assay [8].
For the compound `O=C(Cc1ccccc1)N[C@@H]1C(=O)N2C(C(=O)O)=C(/C=C/CNC(=O)c3cccnc3)CS[C@H]12`, the MIC in assay [1] is > 32 µg/mL; in assay [3], > 32 µg/mL; in assay [6], ≤ 0.06 µg/mL; in assay [7] it was ≤ 0.06 µg/mL; in assay [8], > 32 µg/mL.
Consider `O=C(Cc1ccccc1)N[C@@H]1C(=O)N2C(C(=O)O)=C(/C=C/CNS(=O)(=O)c3ccccc3)CS[C@H]12`, for which the minimum inhibitory concentration (MIC) in assay [1] was > 32 µg/mL; in assay [3], > 32 µg/mL; in assay [5] it was 16 µg/mL (≈ 31.2 µM); in assay [6], 0.5 µg/mL (≈ 0.974 µM); in assay [7], 0.13 µg/mL (≈ 0.253 µM); in assay [8], > 32 µg/mL.
In the case of `O=C(Cc1ccccc1)N[C@@H]1C(=O)N2C(C(=O)O)=C(/C=C/CNS(=O)(=O)c3csc(Cl)c3)CS[C@H]12`, the minimal inhibitory concentration (MIC) was > 32 µg/mL in assay [1]; 32 µg/mL (≈ 57.8 µM) in assay [3]; 2 µg/mL (≈ 3.61 µM) in assay [5]; 0.13 µg/mL (≈ 0.235 µM) in assay [6]; ≤ 0.06 µg/mL in assay [7]; > 32 µg/mL in assay [8].
Take `CO/N=C(\C(=O)N[C@@H]1C(=O)N2C(C(=O)O)=C(/C=C/CNC(=O)C3CCCN3C)CS[C@H]12)c1csc(N)n1` (stereo partly specified): the MIC in assay [1] is > 32 µg/mL; in assay [3], > 32 µg/mL; in assay [5], 8 µg/mL (≈ 14.6 µM); in assay [6], 2 µg/mL (≈ 3.64 µM); in assay [7] it was ≤ 0.06 µg/mL; in assay [8], 1 µg/mL (≈ 1.82 µM). For the same compound, in assay [2], the IC50 was > 500 µM.
On to `CO/N=C(\C(=O)N[C@@H]1C(=O)N2C(C(=O)O)=C(/C=C/CNC(=O)c3cccnc3)CS[C@H]12)c1csc(N)n1`, for which the minimal inhibitory concentration (MIC) in assay [1] is > 32 µg/mL; in assay [3] it was > 32 µg/mL; in assay [5], 8 µg/mL (≈ 14.7 µM); in assay [6], 4 µg/mL (≈ 7.36 µM); in assay [7], ≤ 0.06 µg/mL; in assay [8], 0.25 µg/mL (≈ 0.46 µM). Besides, the IC50 in assay [2] is > 500 µM.
For `CO/N=C(\C(=O)N[C@@H]1C(=O)N2C(C(=O)O)=C(/C=C/CNS(=O)(=O)c3cccnc3)CS[C@H]12)c1csc(N)n1`, the MIC was > 32 µg/mL in assay [1]; > 32 µg/mL in assay [3]; 2 µg/mL (≈ 3.45 µM) in assay [5]; 1 µg/mL (≈ 1.73 µM) in assay [6]; ≤ 0.06 µg/mL in assay [7]; 1 µg/mL (≈ 1.73 µM) in assay [8]. In assay [2], this compound returned a half-maximal inhibitory concentration (IC50) of 235 µM.
As for `Nc1nc(/C(=N/O)C(=O)N[C@@H]2C(=O)N3C(C(=O)O)=C(/C=C/CNS(=O)(=O)c4ccccc4)CS[C@H]23)c(Cl)s1`, the MIC in assay [1] is 16 µg/mL (≈ 26.7 µM); in assay [3], 8 µg/mL (≈ 13.4 µM); in assay [5], 1 µg/mL (≈ 1.67 µM); in assay [6], 0.5 µg/mL (≈ 0.835 µM); in assay [7], 0.25 µg/mL (≈ 0.417 µM); in assay [8], > 32 µg/mL. Moreover, in assay [2], the concentration for half-maximal inhibition (IC50) was 6 µM.
With `Nc1nc(/C(=N/O)C(=O)N[C@@H]2C(=O)N3C(C(=O)O)=C(/C=C/CNS(=O)(=O)c4cccnc4)CS[C@H]23)c(Cl)s1`, the MIC was 32 µg/mL (≈ 53.3 µM) in assay [1]; 16 µg/mL (≈ 26.7 µM) in assay [3]; 4 µg/mL (≈ 6.67 µM) in assay [5]; 2 µg/mL (≈ 3.33 µM) in assay [6]; ≤ 0.06 µg/mL in assay [7]; 16 µg/mL (≈ 26.7 µM) in assay [8]. This compound also came in with an IC50 in assay [2] of 12 µM.
`CN1CCCC1C(=O)NC/C=C/C1=C(C(=O)O)N2C(=O)[C@@H](NC(=O)CSc3ccc4ccccc4c3)[C@H]2SC1` (stereo partly specified): the minimal inhibitory concentration (MIC) was > 32 µg/mL in assay [1]; 4 µg/mL (≈ 7.06 µM) in assay [3]; 1 µg/mL in assay [4]; 1 µg/mL (≈ 1.76 µM) in assay [5]; 0.13 µg/mL (≈ 0.229 µM) in assay [6]; 0.13 µg/mL (≈ 0.229 µM) in assay [7]. Moreover, the MIC in assay [8] was > 32 µg/mL.
`CC1(C)S[C@@H]2[C@H](NC(=O)[C@H](N)c3ccc(O)cc3)C(=O)N2[C@H]1C(=O)O` [AMOXICILLIN]: the MIC in assay [1] was > 32 µg/mL; in assay [3] it was 32 µg/mL (≈ 87.6 µM); in assay [5], 32 µg/mL (≈ 87.6 µM); in assay [6], 0.25 µg/mL (≈ 0.684 µM); in assay [7], ≤ 0.06 µg/mL; in assay [8], 8 µg/mL (≈ 21.9 µM).
In the case of `CC(=O)OCC1=C(C(=O)O)N2C(=O)[C@@H](NC(=O)Cc3cccs3)[C@H]2SC1` [CEPHALOTHIN], the minimum inhibitory concentration (MIC) is > 32 µg/mL in assay [1]; > 32 µg/mL in assay [3]; 0.5 µg/mL (≈ 1.26 µM) in assay [5]; 0.25 µg/mL (≈ 0.631 µM) in assay [6]; 0.125 µg/mL (≈ 0.315 µM) in assay [7]; 8 µg/mL (≈ 20.2 µM) in assay [8].

The values are drawn from ChEMBL document CHEMBL1208695, “Propenylamide and propenylsulfonamide cephalosporins as a novel class of anti-MRSA beta-lactams” (Bioorg Med Chem Lett, 2010).
